# From PMC7826400 (Proceedings of the National Academy of Sciences of the …, 2021)
# Where two headings read alike, the source gives them in different places.
# Key:
# MdCMS_1 = assay: DTNB endpoint assay, Lineweaver-Burk; format: biochemical, Malus domestica; conditions: read-out: Km ± SE
# How it was run: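 Recombinant apple enzyme expressed in E. coli BL21 (ORF with or without putative chloroplast transit peptide) and purified. Activity measured by DTNB (Ellman's reagent) endpoint assay. Acetyl-CoA was varied with pyruvate held saturating at 10 mM. Absorbance was corrected against an identical mixture lacking α-ketoacid. Km was obtained by regression of Lineweaver–Burk plots, with two to three replications per regression.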
# MdIPMS2 [1] = target: T1, MdIPMS2 (Malus domestica, UniProt A0A498KQL4); assay: DTNB endpoint assay, feedback inhibition; format: biochemical; conditions: read-out: % inhibition at 0.05 mM
# T1 sequence (A0A498KQL4 64-634): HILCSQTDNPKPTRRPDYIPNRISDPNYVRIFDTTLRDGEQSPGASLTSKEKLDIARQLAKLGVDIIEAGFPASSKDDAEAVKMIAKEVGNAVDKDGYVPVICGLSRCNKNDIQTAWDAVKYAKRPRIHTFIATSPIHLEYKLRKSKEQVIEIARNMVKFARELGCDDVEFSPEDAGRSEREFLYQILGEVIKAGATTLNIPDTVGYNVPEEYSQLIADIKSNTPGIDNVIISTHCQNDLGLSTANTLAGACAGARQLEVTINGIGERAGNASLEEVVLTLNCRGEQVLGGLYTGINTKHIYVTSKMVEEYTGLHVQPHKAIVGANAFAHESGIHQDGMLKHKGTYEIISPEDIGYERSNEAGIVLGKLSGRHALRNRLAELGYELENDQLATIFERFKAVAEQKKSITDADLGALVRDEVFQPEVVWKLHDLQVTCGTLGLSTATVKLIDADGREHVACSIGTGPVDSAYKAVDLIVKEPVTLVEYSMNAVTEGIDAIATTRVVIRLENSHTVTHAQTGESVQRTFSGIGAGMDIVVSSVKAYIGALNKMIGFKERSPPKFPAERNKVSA
# MdIPMS1 [2] = target: T2, MdIPMS1 (Malus domestica, UniProt A0A498I0D3); assay: DTNB endpoint assay, feedback inhibition; format: biochemical; conditions: read-out: % inhibition at 0.05 mM
# T2 sequence (A0A498I0D3 59-236): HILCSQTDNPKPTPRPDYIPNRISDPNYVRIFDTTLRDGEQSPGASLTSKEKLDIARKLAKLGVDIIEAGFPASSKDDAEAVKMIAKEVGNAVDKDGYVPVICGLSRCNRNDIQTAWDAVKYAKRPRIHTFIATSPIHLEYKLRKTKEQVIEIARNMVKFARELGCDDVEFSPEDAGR
# T2 sequence (A0A498I0D3 250-642): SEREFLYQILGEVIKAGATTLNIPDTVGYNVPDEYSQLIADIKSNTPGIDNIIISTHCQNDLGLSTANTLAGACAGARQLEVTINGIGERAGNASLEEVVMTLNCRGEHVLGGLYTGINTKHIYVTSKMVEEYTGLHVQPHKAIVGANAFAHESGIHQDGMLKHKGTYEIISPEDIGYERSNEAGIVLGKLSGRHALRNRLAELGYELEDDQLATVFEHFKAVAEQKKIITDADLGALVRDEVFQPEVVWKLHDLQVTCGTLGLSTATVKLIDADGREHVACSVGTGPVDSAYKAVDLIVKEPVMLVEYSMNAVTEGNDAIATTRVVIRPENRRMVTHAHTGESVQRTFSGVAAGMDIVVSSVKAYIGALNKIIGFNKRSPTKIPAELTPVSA
# MdIPMS1 [3] = target: T2, MdIPMS1; assay: DTNB endpoint assay, feedback inhibition; format: biochemical; conditions: 10 mM α-ketoisovalerate; threonine range 0 to 10 mM
# MdIPMS2 [4] = target: T1, MdIPMS2; assay: DTNB endpoint assay, feedback inhibition; format: biochemical; conditions: 10 mM α-ketoisovalerate; threonine range 0 to 10 mM
smiles,measurement,setting,value
CC(=O)SCCNC(=O)CCNC(=O)[C@H](O)C(C)(C)COP(=O)(O)OP(=O)(O)OC[C@H]1O[C@@H](n2cnc3c(N)ncnc32)[C@H](O)[C@@H]1OP(=O)(O)O [Acetyl-CoA],Km,MdCMS_1; saturating (10 mM) pyruvate,6.6 ± 0.9 µM
CC(=O)C(=O)O [Pyruvate],Km,MdCMS_1; co-substrate acetyl-CoA,2450 µM
CC(C)C[C@H](N)C(=O)O [leucine],inhibition at 50 µM,MdIPMS2 [1],70%
same,inhibition at 50 µM,MdIPMS1 [2],40%
C[C@@H](O)[C@H](N)C(=O)O [threonine],% inhibition,MdIPMS1 [3],both MdIPMS proteins were inhibited by elevated levels of threonine
same,% inhibition,MdIPMS2 [4],both MdIPMS proteins were inhibited by elevated levels of threonine
CCC(=O)C(=O)O [α-Ketobutyrate],Km,MdCMS_1; co-substrate acetyl-CoA,3560 µM
